From ChEMBL document CHEMBL5038587, “Synthesis of Methoxy-, Methylenedioxy-, Hydroxy-, and Halo-Substituted Benzophenanthridinone Derivatives as DNA Topoisomerase IB (TOP1) and Tyrosyl-DNA Phosphodiesterase 1 (TDP1) Inhibitors and Their Biological Activity for Drug-Resistant Cancer” (J Med Chem, 2021)
Calls of active or inactive are those of the source. The calls are words filed in the database; no cut-off is given here.

Legend:
HCT-116 = assay: Cytotoxicity against human HCT-116 cells assessed as cell growth inhibition after 72 hrs by MTT assay; format: functional
How it was run: (§1)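 Cells kept in RPMI 1640 or DMEM with 10% FBS at 37 °C, 5% CO2. Compounds predissolved in DMSO, tested in a five-dose series from 0.01 to 100 µM for 72 h, then read by MTT. Percent viability inhibition is taken against control, and GI50 is fitted by nonlinear regression.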

MCF7 [1] = assay: Cytotoxicity against human MCF-7 cells assessed as cell growth inhibition after 72 hrs by MTT assay; format: functional
How it was run: (§2)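 Compounds predissolved in DMSO, tested in a five-dose series from 0.01 to 100 µM for 72 h, then read by MTT. Percent viability inhibition is taken against control, and GI50 is fitted by nonlinear regression.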

A549 = assay: Cytotoxicity against human A549 cells assessed as cell growth inhibition after 72 hrs by MTT assay; format: functional; how it was run: as §1
MCF7 [2] = assay: Cytotoxicity against human MCF-7/TDP1 cells assessed as cell growth inhibition after 72 hrs by MTT assay; format: functional
How it was run: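 MCF-7/TDP1 is a TDP1-overexpressing line made by transfecting parental MCF-7, grown in RPMI 1640 or DMEM with 10% FBS at 37 °C, 5% CO2. DMSO-dissolved compounds tested at five doses from 0.01 to 100 µM, read by MTT. GI50 (mean ± SD, at least three repeats) fitted by nonlinear regression against control.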

DU-145 = assay: Cytotoxicity against human DU145 cells assessed as cell growth inhibition after 72 hrs by MTT assay; format: functional; how it was run: as §2
[3] = Resistance index,ratio of GI50 for growth inhibition of human MCF-7/TDP1 cells to GI50 for growth inhibition of human MCF-7 cells; format: functional
How it was run: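 Resistance index is the MTT GI50 in TDP1-overexpressing MCF-7/TDP1 (transfected MCF-7) divided by the GI50 in parental MCF-7. GI50 values are mean ± SD of at least three experiments.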

MCF7 [4] = assay: Induction of DNA damage in human MCF7/TDP1 cells assessed as decrease in TPT-induced gammaH2AX foci at 2 uM measured after 6 hrs by DAPI staining based immunofluorescence assay; format: functional; design: scale not given: the % may be the effect or the level left
How it was run: (§3)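 Fixed in 4% paraformaldehyde, permeabilized with 0.5% Triton X-100, blocked in 5% goat serum. Stained with γH2AX antibody overnight at 4 °C, then Alexa 488 secondary plus DAPI 2 µg/mL. Foci counted by confocal microscopy, at least three independent repeats.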

[5] = molecular target: T1, Tyrosyl-DNA phosphodiesterase 1 (Homo sapiens, UniProt Q9NUW8); assay: Induction of TDP1-DNA complex formation in human […] cells at 10 to 100 uM in presence of TPT by ICE assay; format: cell-based; settings: dose 10-100 µM
How it was run: (§4)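 Genomic DNA isolated with DNAzol and ethanol precipitation, then 2 µg slot-blotted onto nitrocellulose in 25 mM NaH2PO4 pH 6.5. Probed with rabbit anti-TDP1 (1:1000) overnight at 4 °C, then HRP secondary, with chemiluminescent read-out.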

[6] = molecular target: T1, Tyrosyl-DNA phosphodiesterase 1; assay: Induction of TDP1-DNA complex formation in human MCF7/TDP1 cells at 10 uM by ICE assay; format: cell-based; how it was run: as §4
[7] = molecular target: T1, Tyrosyl-DNA phosphodiesterase 1; assay: Induction of TDP1-DNA complex formation in human MCF7 cells at 10 to 100 uM in presence of TPT by ICE assay; format: cell-based; settings: dose 10-100 µM; how it was run: as §4
[8] = molecular target: T1, Tyrosyl-DNA phosphodiesterase 1; assay: Induction of TDP1-DNA complex formation in human MCF7 cells at 10 uM by ICE assay; format: cell-based; how it was run: as §4
MCF7 [9] = assay: Induction of DNA damage in human MCF7/TDP1 cells assessed as increase in gammaH2AX foci at 1 uM measured after 6 hrs by DAPI staining based immunofluorescence assay; format: functional; how it was run: as §3
MCF7 [10] = assay: Induction of DNA damage in human MCF7 cells assessed as decrease in TPT-induced gammaH2AX foci at 1 uM measured after 6 hrs by DAPI staining based immunofluorescence assay; format: functional; design: scale not given: the % may be the effect or the level left; how it was run: as §3
MCF7 [11] = assay: Induction of DNA damage in human MCF7 cells assessed as decrease in TPT-induced gammaH2AX foci at 2 uM measured after 6 hrs by DAPI staining based immunofluorescence assay; format: functional; design: scale not given: the % may be the effect or the level left; how it was run: as §3
MCF7 [12] = assay: Induction of DNA damage in human MCF7/TDP1 cells assessed as decrease in TPT-induced gammaH2AX foci at 1 uM measured after 6 hrs by DAPI staining based immunofluorescence assay; format: functional; design: scale not given: the % may be the effect or the level left; how it was run: as §3
MCF7 [13] = assay: Induction of apoptosis in human MCF7 cells assessed as necrotic cells at 1 uM measured after 24 hrs by Annexin V-FITC/propidium iodide staining based flow cytometry (Rvb=0.83%); format: functional
How it was run: (§5)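 MCF-7 cells (2×10^5 per dish) exposed to compound at 1, 2 or 4 µM for 24 h. Cells resuspended in binding buffer and stained with Annexin V-FITC plus propidium iodide for 15 min at 25 °C in the dark. Viable, early apoptotic, late apoptotic and necrotic fractions quantified by flow cytometry.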

MCF7 [14] = assay: Induction of apoptosis in human MCF7 cells assessed as late apoptotic cells at 1 uM measured after 24 hrs by Annexin V-FITC/propidium iodide staining based flow cytometry (Rvb=0%); format: functional; how it was run: as §5
MCF7 [15] = assay: Induction of apoptosis in human MCF7 cells assessed as viable cells at 1 uM measured after 24 hrs by Annexin V-FITC/propidium iodide staining based flow cytometry (Rvb=99.05%); format: functional; settings: read-out: Activity; how it was run: as §5
MCF7 [16] = assay: Induction of apoptosis in human MCF7 cells assessed as early apoptotic cells at 1 uM measured after 24 hrs by Annexin V-FITC/propidium iodide staining based flow cytometry (Rvb=0.12%); format: functional; how it was run: as §5
MCF7 [17] = assay: Induction of apoptosis in human MCF7 cells assessed as necrotic cells at 2 uM measured after 24 hrs by Annexin V-FITC/propidium iodide staining based flow cytometry; format: functional; how it was run: as §5
MCF7 [18] = assay: Induction of apoptosis in human MCF7 cells assessed as late apoptotic cells at 2 uM measured after 24 hrs by Annexin V-FITC/propidium iodide staining based flow cytometry (Rvb=0%); format: functional; how it was run: as §5
MCF7 [19] = assay: Induction of apoptosis in human MCF7 cells assessed as viable cells at 2 uM measured after 24 hrs by Annexin V-FITC/propidium iodide staining based flow cytometry (Rvb=99.05%); format: functional; settings: read-out: Activity; how it was run: as §5
MCF7 [20] = assay: Induction of apoptosis in human MCF7 cells assessed as early apoptotic cells at 2 uM measured after 24 hrs by Annexin V-FITC/propidium iodide staining based flow cytometry (Rvb=0.12%); format: functional; how it was run: as §5
MCF7 [21] = assay: Induction of apoptosis in human MCF7 cells assessed as necrotic cells at 4 uM measured after 24 hrs by Annexin V-FITC/propidium iodide staining based flow cytometry (Rvb=0.83%); format: functional; how it was run: as §5
MCF7 [22] = assay: Induction of apoptosis in human MCF7 cells assessed as late apoptotic cells at 4 uM measured after 24 hrs by Annexin V-FITC/propidium iodide staining based flow cytometry (Rvb=0%); format: functional; how it was run: as §5
MCF7 [23] = assay: Induction of apoptosis in human MCF7 cells assessed as viable cells at 4 uM measured after 24 hrs by Annexin V-FITC/propidium iodide staining based flow cytometry (Rvb=99.05%); format: functional; settings: read-out: Activity; how it was run: as §5
MCF7 [24] = assay: Induction of apoptosis in human MCF7 cells assessed as early apoptotic cells at 4 uM measured after 24 hrs by Annexin V-FITC/propidium iodide staining based flow cytometry(Rvb=0.12%); format: functional; how it was run: as §5
MCF7 [25] = assay: Synergistic cytotoxicity against human MCF7 cells assessed as combination index measured after 96 hrs in presence of TPT by MTT assay; format: functional
MCF7 [26] = assay: Synergistic cytotoxicity against human MCF7/TDP1 cells assessed as combination index measured after 96 hrs in presence of TPT by MTT assay; format: functional
[27] = molecular target: T2, DNA topoisomerase 1 (Homo sapiens) (UniProt P11387); assay: Inhibition of recombinant TOP1 (unknown origin) at 1 uM using 3'-[32P]-labeled 117 bp DNA oligonucleotides as substrate incubated for 20 mins by PAGE analysis relative to CPT
T2 sequence (whole entry): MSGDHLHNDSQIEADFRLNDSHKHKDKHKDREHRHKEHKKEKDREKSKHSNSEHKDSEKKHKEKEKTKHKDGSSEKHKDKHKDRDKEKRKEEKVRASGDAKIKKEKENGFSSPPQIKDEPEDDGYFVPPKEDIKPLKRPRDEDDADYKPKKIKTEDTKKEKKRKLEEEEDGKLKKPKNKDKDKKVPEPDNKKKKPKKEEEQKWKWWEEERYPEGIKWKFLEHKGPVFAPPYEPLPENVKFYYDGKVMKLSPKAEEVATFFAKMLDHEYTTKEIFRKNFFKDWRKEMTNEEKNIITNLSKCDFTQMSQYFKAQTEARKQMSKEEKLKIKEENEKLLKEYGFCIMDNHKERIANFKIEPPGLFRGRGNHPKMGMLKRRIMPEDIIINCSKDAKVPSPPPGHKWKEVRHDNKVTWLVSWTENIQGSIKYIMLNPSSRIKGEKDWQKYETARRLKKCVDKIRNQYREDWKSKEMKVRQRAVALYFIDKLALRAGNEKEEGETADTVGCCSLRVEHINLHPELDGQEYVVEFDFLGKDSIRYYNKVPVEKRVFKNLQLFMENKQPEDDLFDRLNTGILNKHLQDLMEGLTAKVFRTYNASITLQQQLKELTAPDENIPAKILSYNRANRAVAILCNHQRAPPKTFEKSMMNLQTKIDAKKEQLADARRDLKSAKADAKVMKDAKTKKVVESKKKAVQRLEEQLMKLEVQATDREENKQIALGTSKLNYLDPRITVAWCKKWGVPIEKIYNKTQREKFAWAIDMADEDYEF
How it was run: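 3'-[32P]-labeled 117 bp oligonucleotide (~2 nM) with recombinant TOP1 and compound, 25 °C, 20 min. Buffer: 10 mM Tris-HCl pH 7.5, 50 mM KCl, 5 mM MgCl2, 0.1 mM EDTA, BSA. Stopped with 0.5% SDS and run on 20% denaturing PAGE with phosphorimaging.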

[28] = molecular target: T1, Tyrosyl-DNA phosphodiesterase 1; assay: Induction of TDP1-DNA complex formation in human MCF7 cells at 100 uM by ICE assay; format: cell-based; how it was run: as §4
MCF7/TDP1 = assay: Induction of DNA damage in human MCF7/TDP1 cells assessed as decrease in gammaH2AX foci at 2 uM measured after 6 hrs by DAPI staining based immunofluorescence assay; design: scale not given: the % may be the effect or the level left
MCF7 [29] = assay: Synergistic cytotoxicity against human MCF7/TDP1 cells at 100 nM after 96 hrs in presence of 12-(2-(Dimethylamino)ethyl)-1,2-dihydroxy-[1,3]dioxolo[4',5':4,5]benzo[1,2-c]phenanthridine-13(12H)-one by MTT assay; format: functional
MCF7 [30] = assay: Synergistic cytotoxicity against human MCF7/TDP1 cells at 100 nM after 96 hrs by MTT assay; format: functional
MCF7 [31] = assay: Synergistic cytotoxicity against human MCF7 cells at 50 nM after 96 hrs in presence of 12-(2-(Dimethylamino)ethyl)-1,2-dihydroxy-[1,3]dioxolo[4',5':4,5]benzo[1,2-c]phenanthridine-13(12H)-one by MTT assay; format: functional
MCF7 [32] = assay: Synergistic cytotoxicity against human MCF7 cells at 50 nM after 96 hrs by MTT assay; format: functional
MCF7 [33] = assay: Induction of DNA damage in human MCF7/TDP1 cells assessed as increase in gammaH2AX foci measured after 6 hrs by DAPI staining based immunofluorescence assay; format: functional; how it was run: as §3

T1 sequence (Q9NUW8 whole entry): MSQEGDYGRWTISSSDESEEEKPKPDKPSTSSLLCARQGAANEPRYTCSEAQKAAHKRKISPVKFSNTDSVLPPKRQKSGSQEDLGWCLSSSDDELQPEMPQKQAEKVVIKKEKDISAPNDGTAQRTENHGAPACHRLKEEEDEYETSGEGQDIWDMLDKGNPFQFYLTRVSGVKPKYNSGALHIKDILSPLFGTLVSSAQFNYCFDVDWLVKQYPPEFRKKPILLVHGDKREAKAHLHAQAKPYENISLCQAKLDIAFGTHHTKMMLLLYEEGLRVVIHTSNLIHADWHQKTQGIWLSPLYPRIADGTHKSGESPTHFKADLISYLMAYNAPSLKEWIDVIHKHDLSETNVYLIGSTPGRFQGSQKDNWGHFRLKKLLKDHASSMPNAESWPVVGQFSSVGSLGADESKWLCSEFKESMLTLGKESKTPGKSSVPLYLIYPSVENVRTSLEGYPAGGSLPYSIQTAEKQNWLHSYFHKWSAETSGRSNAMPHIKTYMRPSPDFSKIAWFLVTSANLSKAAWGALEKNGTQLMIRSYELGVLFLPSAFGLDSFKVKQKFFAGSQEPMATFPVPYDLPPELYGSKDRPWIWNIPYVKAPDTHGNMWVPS

CC[C@@]1(O)C(=O)OCc2c1cc1n(c2=O)Cc2cc3ccccc3nc2-1 [CAMPTOTHECIN]
GI50 (HCT-116): 0.05 µM
GI50 (MCF7 [1]): 0.35 µM
GI50 (A549): 0.31 µM
GI50 (MCF7 [2]): 3.21 µM

COc1cc2c(=O)n(CCN(C)C)c3c4cc5c(cc4ccc3c2cc1OC)OCO5
GI50 (HCT-116): 0.14 µM
GI50 (DU-145): 0.078 µM
GI50 (MCF7 [1]): 0.2 µM
GI50 (A549): 0.32 µM
GI50 (MCF7 [2]): 7.42 µM
RatioGI50 [3]: 19.9

CN(C)CCn1c(=O)c2c(O)c(O)ccc2c2ccc3cc4c(cc3c21)OCO4
Activity (MCF7 [4]): 18%
Activity [5]: Active
Activity [6]: Active
Activity [7]: Active
Activity [8]: inactive
GI50 (DU-145): 0.8 µM
GI50 (MCF7 [2]): 3.98 µM
Activity (MCF7 [9]): 22%
Activity (MCF7 [10]): 14%
Activity (MCF7 [11]): 18%
Activity (MCF7 [12]): 14%
Activity (MCF7 [13]): 0.16%
Activity (MCF7 [14]): 0.73%
viability at 1 µM (MCF7 [15]): 70.1%
Activity (MCF7 [16]): 28.99%
Activity (MCF7 [17]): 14.71%
Activity (MCF7 [18]): 24.3%
viability at 2 µM (MCF7 [19]): 39.7%
Activity (MCF7 [20]): 21.31%
Activity (MCF7 [21]): 9.31%
Activity (MCF7 [22]): 48.46%
viability at 4 µM (MCF7 [23]): 15.7%
Activity (MCF7 [24]): 26.53%
CI (MCF7 [25]): <0.3
CI (MCF7 [26]): <0.3
inhibition [27]: 75%
Activity [28]: Active
Activity (MCF7/TDP1): 28%

CC[C@@]1(O)C(=O)OCc2c1cc1n(c2=O)Cc2cc3c(CN(C)C)c(O)ccc3nc2-1 [TOPOTECAN]
Activity (MCF7 [29]): 86%
Activity (MCF7 [30]): 19%
Activity (MCF7 [31]): 87%
Activity (MCF7 [32]): 23%
Activity [8]: inactive
GI50 (MCF7 [2]): 2.59 µM
Activity (MCF7 [33]): 34%
Activity (MCF7 [9]): 34%
